Test results: ChEMBL document CHEMBL5030509, “A Crowding Barrier to Protein Inhibition in Colloidal Aggregates” (J Med Chem, 2021)
The source made the active and inactive calls. No cut-off for these calls is given here.

Key:
[1] = molecular target: T1, Malate dehydrogenase, mitochondrial (Homo sapiens) (UniProt P40926); assay: Inhibition of malate dehydrogenase (unknown origin) assessed as time to reach 90% inhibition pretreated with 50 mM KPi for 15 mins followed by nicotinamide adenine dinucleotide addition measured every 150 sec by spectrophotometric method; settings: dose 5.0 mM, in the assay text read “5 mM KPi” for “50 mM KPi”
T1 sequence (whole entry): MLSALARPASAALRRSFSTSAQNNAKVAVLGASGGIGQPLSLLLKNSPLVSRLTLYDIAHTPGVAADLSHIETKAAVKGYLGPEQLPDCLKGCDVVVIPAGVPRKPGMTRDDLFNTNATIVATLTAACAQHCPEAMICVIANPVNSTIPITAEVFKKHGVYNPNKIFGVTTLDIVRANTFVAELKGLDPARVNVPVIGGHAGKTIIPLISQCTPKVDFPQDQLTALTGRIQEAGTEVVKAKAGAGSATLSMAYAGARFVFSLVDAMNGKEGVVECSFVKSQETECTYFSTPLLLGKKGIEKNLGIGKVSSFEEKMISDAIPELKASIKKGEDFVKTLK
Summary of the method: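 Porcine heart MDH mixed with colloidal aggregator in 50 mM KPi pH 7 at room temperature, incubated 30 s–15 min. Reaction started with 200 μM NADH and 200 μM oxaloacetic acid, followed at 340 nm for 150 s. Initial rate relative to an aggregator-free control gives % activity. T90 is the incubation time to 10% activity.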

Bacteria [2] = assay: Inhibition of bacterial AmpC beta-lactamase assessed as time reach to 90% inhibition in absence of preloaded MDH
Summary of the method: (§1)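 AmpC activity with 70 μM CENTA, read at 405 nm for 150 s, in 50 mM KPi pH 7 at room temperature. For preloading, the aggregator was incubated 5 min with MDH before AmpC was added and incubated for varying times. % activity is relative to an aggregator-free rate control. T90 is the time to 10% activity.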

Bacteria [3] = assay: Inhibition of bacterial AmpC beta-lactamase at 5 uM preincubated for 1 min followed by CENTA chromogenic substrate addition by spectrophotometric method relative to control
Summary of the method: (§2)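 AmpC β-lactamase mixed with colloidal aggregator in 50 mM KPi pH 7 at room temperature, mixed by pipetting, incubated 30 s–15 min. Then 70 μM CENTA added and absorbance followed at 405 nm for 150 s. % activity is the initial rate relative to an aggregator-free control. T90 is the incubation time to reach 10% activity.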

Bacteria [4] = assay: Inhibition of bacterial AmpC beta-lactamase assessed as time reach to 90% inhibition in presence of preloaded MDH; summary of the method: as §1
Bacteria [5] = assay: Inhibition of bacterial AmpC beta-lactamase at 10 uM of 10 nM of enzyme preincubated for 5 min followed by CENTA chromogenic substrate addition by spectrophotometric assay relative to control; design: scale not given: the % may be the effect or the level left; summary of the method: as §2
Bacteria [6] = assay: Inhibition of bacterial AmpC beta-lactamase preincubated for 30 sec in absence of preloaded MDH relative to control; settings: concentration not given here; summary of the method: as §1
Bacteria [7] = assay: Inhibition of bacterial AmpC beta-lactamase at 10 uM using 2 nM of enzyme preincubated for 5 mins followed by CENTA chromogenic substrate addition by spectrophotometric assay relative to control; summary of the method: as §2
Bacteria [8] = assay: Inhibition of bacterial AmpC beta-lactamase at 5 uM preincubated for 2 mins followed by CENTA chromogenic substrate addition by spectrophotometric method relative to control; summary of the method: as §2
Bacteria [9] = assay: Inhibition of bacterial AmpC beta-lactamase preincubated for 30 sec in presence of preloaded MDH relative to control; settings: concentration not given here; summary of the method: as §1
Bacteria [10] = assay: Inhibition of bacterial AmpC beta-lactamase at 10 uM using 10 nM of enzyme preincubated for 30 sec followed by CENTA chromogenic substrate addition by spectrophotometric assay relative to control; summary of the method: as §2
[11] = molecular target: T1, Malate dehydrogenase, mitochondrial (Homo sapiens); assay: Inhibition of preloaded MDH (unknown origin) preincubated for 30 sec in presence of preloaded AmpC
Summary of the method: (§3)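 Porcine heart MDH assay: 200 μM nicotinamide adenine dinucleotide plus 200 μM oxaloacetate, read at 340 nm for 150 s, in 50 mM KPi pH 7 at room temperature. For preloading, the aggregator was first incubated 5 min with AmpC, then MDH was added and incubated for varying times. % activity is relative to an aggregator-free control.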

Escherichia coli = assay: Inhibition of Escherichia coli beta galactosidase using ortho-nitrophenyl-beta-galactoside as substrate
Summary of the method: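 E. coli β-galactosidase (overproducer) mixed with colloidal aggregator in 50 mM KPi pH 7, incubated 30 s–15 min at room temperature; reaction started with 300 μM ortho-nitrophenyl-β-galactoside and followed at 320 nm for 150 s. Initial rate divided by that of an aggregator-free control gives % activity.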

Bacteria [12] = assay: Inhibition of bacterial AmpC beta-lactamase at 10 uM using 2 nM of enzyme preincubated for 30 sec followed by CENTA chromogenic substrate addition by spectrophotometric assay relative to control; summary of the method: as §2
Bacteria [13] = assay: Inhibition of bacterial AmpC beta-lactamase at 5 uM preincubated for 5 min followed by CENTA chromogenic substrate addition by spectrophotometric method relative to control; summary of the method: as §2
[14] = molecular target: T1, Malate dehydrogenase, mitochondrial (Homo sapiens); assay: Inhibition of preloaded MDH (unknown origin) preincubated for 30 sec in absence of preloaded AmpC; summary of the method: as §3

**Q.** How did the TIME [1] turn out when CNC(=O)c1cc(Oc2ccc(NC(=O)Nc3ccc(Cl)c(C(F)(F)F)c3)cc2)ccn1 was run?
**A.** > 0.25 h

**Q.** And the TIME (Bacteria [2])?
**A.** 0.0167 h

**Q.** And the inhibition (Bacteria [3])?
**A.** 40%

**Q.** What about the TIME (Bacteria [4]) of the same compound?
**A.** 0.0833 h

**Q.** What about the Activity (Bacteria [5]) of the same compound?
**A.** 20%

**Q.** And the inhibition (Bacteria [6])?
**A.** 80%

**Q.** What about the inhibition (Bacteria [7]) of the same compound?
**A.** 100%

**Q.** And the inhibition (Bacteria [8])?
**A.** 80%

**Q.** What about the inhibition (Bacteria [9]) of the same compound?
**A.** 45%

**Q.** And the inhibition (Bacteria [10])?
**A.** 40%

**Q.** And the inhibition [11]?
**A.** Active

**Q.** And the inhibition (Escherichia coli)?
**A.** Active

**Q.** What about the inhibition (Bacteria [12]) of the same compound?
**A.** 67%

**Q.** What about the inhibition (Bacteria [13]) of the same compound?
**A.** 100%

**Q.** What about the inhibition [14] of the same compound?
**A.** Active
